From ChEMBL document CHEMBL2331396, “Exploration of 1-(3-chloro-4-(4-oxo-4H-chromen-2-yl)phenyl)-3-phenylurea derivatives as selective dual inhibitors of Raf1 and JNK1 kinases for anti-tumor treatment” (Bioorg Med Chem, 2013)
The source made the active and inactive calls. No cut-off for these calls is given here.

Tests used:
[1] = target: Mitogen-activated protein kinase 14 (Homo sapiens) (UniProt Q16539); assay: Inhibition of p38-alpha (unknown origin) at 50 uM
In short: (§1)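 Kinase-Glo Plus luminescent assay. Enzyme, substrate, ATP and compound were mixed in 25 mM HEPES pH 7.4 with 10 mM MgCl₂ and incubated 1 h at 30 °C. The reaction was stopped with an equal volume of Kinase-Glo Plus reagent. Luminescence reflects remaining ATP, inversely related to kinase activity, and is reported as percent inhibition at a single concentration.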

[2] = target: RAF proto-oncogene serine/threonine-protein kinase (Homo sapiens) (UniProt P04049); assay: Inhibition of Raf1 (unknown origin) at 50 uM; in short: as §1
Chain of RAF proto-oncogene serine/threonine-protein kinase (Homo sapiens) (P04049 whole entry): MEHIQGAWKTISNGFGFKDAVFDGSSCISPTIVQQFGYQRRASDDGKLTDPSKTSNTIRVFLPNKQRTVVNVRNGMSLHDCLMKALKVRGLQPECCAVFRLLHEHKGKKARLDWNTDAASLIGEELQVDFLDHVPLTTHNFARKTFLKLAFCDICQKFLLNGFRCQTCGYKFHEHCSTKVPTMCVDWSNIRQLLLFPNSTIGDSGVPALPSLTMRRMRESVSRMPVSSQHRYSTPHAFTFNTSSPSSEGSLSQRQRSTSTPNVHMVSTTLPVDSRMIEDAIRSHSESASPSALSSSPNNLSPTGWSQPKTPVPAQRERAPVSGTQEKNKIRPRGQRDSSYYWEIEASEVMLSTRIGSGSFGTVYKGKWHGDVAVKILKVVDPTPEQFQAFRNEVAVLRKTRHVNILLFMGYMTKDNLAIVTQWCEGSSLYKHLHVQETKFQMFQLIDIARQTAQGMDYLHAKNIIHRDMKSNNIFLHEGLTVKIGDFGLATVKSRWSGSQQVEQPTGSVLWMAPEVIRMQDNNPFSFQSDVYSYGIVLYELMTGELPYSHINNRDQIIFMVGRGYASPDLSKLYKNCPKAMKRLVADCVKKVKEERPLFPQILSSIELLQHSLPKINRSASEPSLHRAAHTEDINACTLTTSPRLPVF

[3] = Cytotoxicity against human HL7702 cells assessed as inhibition rate at 100 uM measured after 48 hrs by MTT assay; format: cell-based, L02; conditions: read-out: INH
In short: (§2)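 Normal liver cells were grown in DMEM with 10% FBS plus penicillin/streptomycin at 37 °C, 5% CO₂. They were seeded at 5 × 10⁵ cells/mL and incubated 24 h. Compounds from DMSO stock were added at final 50 or 100 µM (DMSO <1%), in triplicate, for 48 h. MTT was added for 4 h, formazan dissolved in DMSO, A495 read, and inhibition rate calculated.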

[4] = Cytotoxicity against human QSG7701 cells assessed as inhibition rate at 100 uM measured after 48 hrs by MTT assay; format: cell-based; conditions: read-out: INH; in short: as §2
[5] = Cytotoxicity against human HL7702 cells assessed as inhibition rate at 50 uM measured after 48 hrs by MTT assay; format: cell-based, L02; conditions: read-out: INH; in short: as §2
[6] = Cytotoxicity against human QSG7701 cells assessed as inhibition rate at 50 uM measured after 48 hrs by MTT assay; format: cell-based; conditions: read-out: INH; in short: as §2
HCT-116 = assay: Antiproliferative activity against human HCT116 cells assessed as growth inhibition measured after 48 hrs by MTT assay; format: functional, cell-based; conditions: HCT-116, 48 h
In short: (§3)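 Compounds dissolved in DMSO and diluted in medium to final 0.5–50 µM (final DMSO <1%). Cells were grown in DMEM with 10% FBS, penicillin and streptomycin at 37 °C, 5% CO₂. They were seeded at 5 × 10⁵ cells/mL, incubated 24 h, then treated in triplicate per concentration for 48 h. MTT was added for 4 h, formazan dissolved in DMSO, absorbance read at 495 nm, and IC50 derived.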

A549 = assay: Antiproliferative activity against human A549 cells assessed as growth inhibition measured after 48 hrs by MTT assay; format: functional, cell-based; conditions: A549, 48 h; in short: as §3
HepG2 = assay: Antiproliferative activity against human HepG2 cells assessed as growth inhibition measured after 48 hrs by MTT assay; format: functional, cell-based; conditions: HepG2, 48 h; in short: as §3
[7] = target: Mitogen-activated protein kinase 14 (Homo sapiens) (UniProt Q16539); assay: Inhibition of p38-alpha (unknown origin) at 100 uM; in short: as §1

Chain of Mitogen-activated protein kinase 14 (Homo sapiens) (Q16539 whole entry): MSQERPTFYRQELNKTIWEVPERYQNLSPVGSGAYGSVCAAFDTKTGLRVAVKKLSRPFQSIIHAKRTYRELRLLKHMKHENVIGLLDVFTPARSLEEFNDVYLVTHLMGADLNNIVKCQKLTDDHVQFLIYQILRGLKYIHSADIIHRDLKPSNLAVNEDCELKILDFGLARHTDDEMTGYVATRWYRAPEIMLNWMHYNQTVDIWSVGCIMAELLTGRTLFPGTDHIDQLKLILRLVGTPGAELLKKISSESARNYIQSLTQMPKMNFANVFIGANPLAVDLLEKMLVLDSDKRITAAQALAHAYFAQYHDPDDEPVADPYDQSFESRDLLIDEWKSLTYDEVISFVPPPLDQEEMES

SMILES	inhibition [1]	inhibition [2]	cytotoxicity at 48 h, 100 µM [3] [%]	cytotoxicity at 48 h, 100 µM [4] [%]	cytotoxicity at 48 h, 50 µM [5] [%]	cytotoxicity at 48 h, 50 µM [6] [%]	IC50 (HCT-116) [µM]	IC50 (A549) [µM]	IC50 (HepG2) [µM]	inhibition [7] [%]
Oc1ccc(-c2nc(-c3ccc(F)cc3)c(-c3ccncc3)[nH]2)cc1	106%									
Nc1ccc(-c2cc(=O)c3ccc(O)cc3o2)c(Cl)c1	inactive	inactive								
CCc1ccc2oc(-c3ccc(NC(=O)Nc4cccc(Cl)c4)cc3Cl)cc(=O)c2c1			37.2	18	9.4	12.6	27.9	> 50	30.7	
O=C(Nc1cccc(Cl)c1)Nc1ccc(-c2cc(=O)c3cc(F)ccc3o2)c(Cl)c1			54.2	57.7	20.1	26.8	24.2	> 50	31.7	
O=C(Nc1cccc(Cl)c1)Nc1ccc(-c2cc(=O)c3ccc(O)cc3o2)c(Cl)c1			83.8	43.2	80.2	34.6	25.9	16.8	12.2	
CCc1ccc2oc(-c3ccc(N)cc3Cl)cc(=O)c2c1		27%								14.5
CCc1ccc2oc(-c3ccc(NC(=O)Cc4cccc(F)c4)cc3Cl)cc(=O)c2c1			44.6	27.4	20.4	22.4	> 50	> 50	19.8	
